# According to ChEMBL document CHEMBL4477176, “Cyclopenta[b]benzofuran and Secodammarane Derivatives from the Stems of Aglaia stellatopilosa” (2016):
# Activity calls are given as the source filed them. The calls are words filed in the database; no cut-off is given here.
# What was measured:
# HT-29 = assay: Cytotoxicity against human HT-29 cells assessed as growth inhibition by SRB assay; assay type: functional; conditions: read-out: ED50 (the source's name)
# MCF7 = assay: Cytotoxicity against human MCF7 cells assessed as growth inhibition by SRB assay; assay type: functional
# NCI-H460 = assay: Cytotoxicity against human NCI-H460 cells assessed as growth inhibition by SRB assay; assay type: functional
# Staphylococcus aureus [1] = assay: Antibacterial activity against Staphylococcus aureus NBRC 12732 assessed as growth inhibition at 25 to 200 uM incubated for 24 hrs by microtiter plate based assay; assay type: functional
# In short: (§1)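 Bacteria grown in Luria–Bertani broth; inoculum from fresh culture, serially diluted to 1 × 10^5 cells/mL. Samples dissolved in DMSO at 200 μM and serially 2-fold diluted down to 25 μM in 96-well plates. Incubated at 28 °C for 24 h. OD600 read before and after incubation. MIC taken as the lowest concentration giving ≥90% growth reduction. Triplicates.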
# Micrococcus luteus = assay: Antibacterial activity against Micrococcus luteus NBRC 12708 assessed as growth inhibition at 25 to 200 uM incubated for 24 hrs by microtiter plate based assay; assay type: functional, organism-based; in short: as §1
# Bacillus subtilis [2] = assay: Antibacterial activity against Bacillus subtilis NBRC 3134 assessed as growth inhibition at 25 to 200 uM incubated for 24 hrs by microtiter plate based assay; assay type: functional; in short: as §1
# Escherichia coli = assay: Antibacterial activity against Escherichia coli NBRC 3301 assessed as growth inhibition at 25 to 200 uM incubated for 24 hrs by microtiter plate based assay; assay type: functional, organism-based; in short: as §1
# Pseudomonas aeruginosa = assay: Antibacterial activity against Pseudomonas aeruginosa NBRC 12689 assessed as growth inhibition at 25 to 200 uM incubated for 24 hrs by microtiter plate based assay; assay type: functional, organism-based; in short: as §1
# Porphyromonas gingivalis = assay: Antibacterial activity against Porphyromonas gingivalis CCUG 25893 assessed as growth inhibition at 25 to 200 uM incubated for 24 hrs by microtiter plate based assay; assay type: functional; in short: as §1
# Saccharomyces cerevisiae = assay: Antimicrobial activity against Saccharomyces cerevisiae ATCC 9763 assessed as growth inhibition at 25 to 200 uM incubated for 24 hrs by microtiter plate based assay; assay type: functional, organism-based
# In short: (§2)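 Yeasts grown in Sabouraud dextrose broth; inoculum 1 × 10^6 cells/mL. Samples dissolved in DMSO at 200 μM and 2-fold diluted down to 25 μM in 96-well plates. Incubated at 28 °C for 24 h. OD600 read before and after incubation. MIC taken as the lowest concentration giving ≥90% growth reduction. Three replicates.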
# Rhodotorula glutinis = assay: Antimicrobial activity against Rhodotorula glutinis NBRC 1125 assessed as growth inhibition at 25 to 200 uM incubated for 24 hrs by microtiter plate based assay; assay type: functional, organism-based; in short: as §2
# Malassezia furfur = assay: Antimicrobial activity against Pityrosporum ovale CCUG 24229 assessed as growth inhibition at 25 to 200 uM incubated for 24 hrs by microtiter plate based assay; assay type: functional; in short: as §2
# Aspergillus niger = assay: Antifungal activity against Aspergillus niger NBRC 4066 assessed as growth inhibition at 25 to 200 uM incubated for 48 hrs by microtiter plate based assay; assay type: functional
# In short: as §2, with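 “Aspergillus niger” for “Yeasts”, “48” for “24”, “inhibition.” for “growth reduction.”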
# Bacillus subtilis [3] = assay: Antibacterial activity against Bacillus subtilis NBRC 3134 assessed as growth inhibition at 20 uM incubated for 24 hrs by microtiter plate based assay; assay type: functional; conditions: NBRC 3134, 24 h, read-out: GI
# Staphylococcus aureus [4] = assay: Antibacterial activity against Staphylococcus aureus NBRC 12732 assessed as growth inhibition at 80 uM incubated for 24 hrs by microtiter plate based assay; assay type: functional; conditions: NBRC 12732, 24 h, read-out: GI
smiles,measurement,setting,value
COC(=O)C(C)(C)[C@@H]1CC[C@]2(C)[C@H](CC[C@@H]3[C@@H]([C@]4(C)CC[C@H](C(C)(C)O)O4)CC[C@]32C)[C@@]1(C)/C=C/NC=O,EC50,HT-29,> 10 µM
same,GI50,MCF7,> 10 µM
same,GI50,NCI-H460,> 10 µM
same,growth inhibition (GI),Staphylococcus aureus [1],inactive
same,growth inhibition (GI),Micrococcus luteus,inactive
same,growth inhibition (GI),Bacillus subtilis [2],inactive
same,growth inhibition (GI),Escherichia coli,inactive
same,growth inhibition (GI),Pseudomonas aeruginosa,inactive
same,growth inhibition (GI),Porphyromonas gingivalis,inactive
same,growth inhibition (GI),Saccharomyces cerevisiae,inactive
same,growth inhibition (GI),Rhodotorula glutinis,inactive
same,growth inhibition (GI),Malassezia furfur,inactive
same,growth inhibition (GI),Aspergillus niger,inactive
C=C(C)[C@@H]1CC[C@]2(C)[C@H](CC[C@@H]3[C@@H]([C@](C)(O)CC[C@@H](O)C(C)(C)O)CC[C@]32C)[C@@]1(C)CCC(=O)OC,EC50,HT-29,> 10 µM
same,GI50,MCF7,> 10 µM
same,GI50,NCI-H460,> 10 µM
same,growth inhibition (GI),Staphylococcus aureus [1],>=90%
same,growth inhibition (GI),Micrococcus luteus,inactive
same,growth inhibition (GI),Bacillus subtilis [2],>=90%
same,growth inhibition (GI),Escherichia coli,inactive
same,growth inhibition (GI),Pseudomonas aeruginosa,inactive
same,growth inhibition (GI),Porphyromonas gingivalis,60 - 89%
same,growth inhibition (GI),Saccharomyces cerevisiae,inactive
same,growth inhibition (GI),Rhodotorula glutinis,inactive
same,growth inhibition (GI),Malassezia furfur,inactive
same,growth inhibition (GI),Aspergillus niger,60 - 89%
same,inhibition of growth at 20 µM,Bacillus subtilis [3],≥ 90%
same,inhibition of growth at 80 µM,Staphylococcus aureus [4],≥ 90%
COC(=O)C(C)(C)[C@@H]1CC[C@]2(C)[C@H](CC[C@@H]3[C@@H]([C@](C)(O)CC[C@@H](O)C(C)(C)O)CC[C@]32C)[C@@]1(C)CC(=O)O,EC50,HT-29,> 10 µM
same,GI50,MCF7,> 10 µM
same,GI50,NCI-H460,> 10 µM
same,growth inhibition (GI),Staphylococcus aureus [1],inactive
same,growth inhibition (GI),Micrococcus luteus,inactive
same,growth inhibition (GI),Bacillus subtilis [2],inactive
same,growth inhibition (GI),Escherichia coli,inactive
same,growth inhibition (GI),Pseudomonas aeruginosa,inactive
same,growth inhibition (GI),Porphyromonas gingivalis,inactive
same,growth inhibition (GI),Saccharomyces cerevisiae,inactive
same,growth inhibition (GI),Rhodotorula glutinis,inactive
same,growth inhibition (GI),Malassezia furfur,inactive
same,growth inhibition (GI),Aspergillus niger,inactive
COC(=O)C(C)(C)[C@@H]1CC[C@]2(C)[C@H](CC[C@@H]3[C@@H]([C@](C)(O)CC[C@@H](O)C(C)(C)O)CC[C@]32C)[C@@]1(C)/C=C/NC=O,EC50,HT-29,> 10 µM
same,GI50,MCF7,> 10 µM
same,GI50,NCI-H460,> 10 µM
same,growth inhibition (GI),Staphylococcus aureus [1],inactive
same,growth inhibition (GI),Micrococcus luteus,inactive
same,growth inhibition (GI),Bacillus subtilis [2],inactive
same,growth inhibition (GI),Escherichia coli,inactive
same,growth inhibition (GI),Pseudomonas aeruginosa,inactive
same,growth inhibition (GI),Porphyromonas gingivalis,60 - 89%
same,growth inhibition (GI),Saccharomyces cerevisiae,inactive
same,growth inhibition (GI),Rhodotorula glutinis,inactive
same,growth inhibition (GI),Malassezia furfur,60 - 89%
same,growth inhibition (GI),Aspergillus niger,inactive
COC(=O)C(C)(C)[C@@H]1CC[C@]2(C)[C@H](CC[C@@H]3[C@@H]([C@](C)(O)CC[C@@H](O)C(C)(C)O)CC[C@]32C)[C@@]1(C)CC=O,EC50,HT-29,> 10 µM
same,GI50,MCF7,> 10 µM
same,GI50,NCI-H460,> 10 µM
same,growth inhibition (GI),Staphylococcus aureus [1],60 - 89%
same,growth inhibition (GI),Micrococcus luteus,inactive
same,growth inhibition (GI),Bacillus subtilis [2],inactive
same,growth inhibition (GI),Escherichia coli,inactive
same,growth inhibition (GI),Pseudomonas aeruginosa,inactive
same,growth inhibition (GI),Porphyromonas gingivalis,inactive
same,growth inhibition (GI),Saccharomyces cerevisiae,inactive
same,growth inhibition (GI),Rhodotorula glutinis,inactive
same,growth inhibition (GI),Malassezia furfur,inactive
same,growth inhibition (GI),Aspergillus niger,inactive
